Compound activity as filed in PubChem BioAssay.
Jurkat NFkB inh: inhibitors of induced NF-kB luciferase reporter, primary screen, TCR NF-kB activation inhibitor project, cell-based, luminescence, uHTS; Jurkat, PMA/ionomycin-induced NF-kB luciferase reporter; inhibition, % at 4 µM; hit rate 0.53% among 330,000; AID 435003, 2010; in the data active = inhibition above about 50%
CHOP inhibitor: inhibitors of CHOP promoter induction, primary screen, cell-based, unfolded protein response, luciferase reporter | hit rate 3.8% among 220,000 | CHO-K1 CHOP-promoter luciferase, tunicamycin-induced, 15-18 h | inhibition, % at 10 µM;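 active = compounds that reduced the stress-induced luciferase reporter signal by more than about 70% of percent inhibition, limit read from the data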;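 note: 0% = tunicamycin plus vehicle and 100% = wells without tunicamycin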
697 NFkB inh: inhibitors of PMA/ionomycin-induced NF-kB reporter, 697 cells, primary screen, B-cell NF-kB inhibitor project, cell-based, luminescence, uHTS | inhibition, % at 4 µM | 697 B-cell NF-kB luciferase reporter, 16 h | hit rate 0.33% among 330,000 | AID 435022, 2010; in the data active = inhibition above about 35%
XBP1 UPR activ: activators of adaptive XBP1 UPR arm, primary screen, cell-based, CHO-XBP1 luciferase reporter, luminescence, uHTS | IRE1-XBP1 UPR activation; percent of tunicamycin response, DMSO as zero | hit rate 0.33% among 330,000 | activation, % at 20 µM;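 active = versus positive control, 20 µM dose yields 30% or more activation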;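 note: 100% = tunicamycin at 10 µg/mL and 0% = DMSO only wells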
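incubation = overnight seeding at 37 °C, 6 h compound treatment at 37 °C | assay system = CHO-XBP1 cells stably carrying IRE1-XBP1-driven luciferase reporter | input = 1000 cells per well | detection = luciferase luminescence | dosing = single point, 20 µM final compound, 1% DMSO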
CHOP UPR activ: activators of apoptotic CHOP UPR arm, primary screen, cell-based, CHO-CHOP luciferase reporter, luminescence, uHTS; hit rate 0.34% among 330,000; UPR activation; percent of tunicamycin response over DMSO baseline; activation, % at 10 µM; AID 449763, 2010;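 active = at 10 µM dose, activation of 40% or more, normalized to positive control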;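 note: 100% = tunicamycin at 10 µg/mL and 0% = DMSO alone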
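Test system: CHO-CHOP cells, stable luciferase reporter of PERK-eIF2a-CHOP signalling | Quantity: 500 CHO-CHOP cells per well | Buffer or medium: F12 plus 10% serum | Compound dosing: 10 µM single point, 0.5% DMSO | Schedule: 6 h compound treatment, 37 °C | Signal: Luciferase luminescence | Control set: Tunicamycin high control, DMSO low control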
CHOP UPR conf: activators of apoptotic CHOP UPR arm, confirmation, cell-based, CHO-CHOP luciferase reporter, single concentration | shares compounds with CHOP UPR activ | CHO-CHOP cells, CHOP-luciferase reporter luminescence; percent of tunicamycin response, DMSO as zero | activation, % at 10 µM | hit rate 64% among 1,000 | AID 463112, 2010; in the data active = activation above about 33%;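 note: 0% = DMSO wells and 100% = tunicamycin 10 µg/mL wells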
Numbers without * were called inactive; . = not tested or not shown. The full list was thinned out, with hits kept by preference.

SMILES | Jurkat NFkB inh | CHOP inhibitor | 697 NFkB inh | XBP1 UPR activ | CHOP UPR activ | CHOP UPR conf
N=C1/C(=C/c2cccn2-c2ccc([N+](=O)[O-])cc2)C(=O)N=C2SC=CN12 | 14 | 56 | 29 | 8 | 54* | 14
CC(C)c1ccccc1OCC(=O)Nc1cc(S(=O)(=O)N2CCOCC2)ccc1N1CCCC1 | -6 | . | 8 | -2 | 1 | .
Cc1cccc(NC(=O)c2nc[nH]c2C(=O)NCCCNC(=O)c2[nH]cnc2C(=O)Nc2cccc(C)c2)c1 | -21 | . | 21 | 9 | 10 | .
O=C(NC1CCCC(C(F)(F)F)C1)c1ccc([N+](=O)[O-])o1 (centres undefined) | 5 | . | 3 | 9 | 64* | 12
COc1ccc(-c2ccc(-c3nc4c(c(=O)[nH]c(=O)n4Cc4ccccc4)n3C)o2)c([N+](=O)[O-])c1 | -2 | 90* | 16 | 17 | 59* | 41*
COc1cc(C(Nc2ccccn2)c2ccc3ccc(C)nc3c2O)cc(OC)c1O (centres undefined) | 2 | . | -84 | 1 | 263* | 251*
COc1cc(/C=N/NC(=O)COc2c(C)cc([N+](=O)[O-])cc2C)ccc1OC(=O)c1ccccc1 | -8 | 49 | 15 | 5 | 1 | .
CCOC(=O)c1c(C)[nH]c(N=Nc2ccc(OC)cc2)c1C | -119 | 62 | -116 | 2 | 5 | .
Cc1cc(C)n2cc(CSc3nc4cc(Cl)ccc4o3)nc2n1 | -2 | 30 | 4 | 2 | -2 | .
Cc1cc(C)cc(N(CC(=O)Nc2ccc(Br)cc2)S(=O)(=O)c2c(C)[nH]c(=O)[nH]c2=O)c1 | -4 | . | 3 | -7 | 0 | .
O=C(NNS(=O)(=O)c1ccc(F)cc1)c1cc(Cl)ccc1O | -4 | . | 0 | 2 | 0 | .
O=C(/C=C\c1ccc(-c2ccccc2)o1)c1ccccc1 | -15 | 52 | 3 | 10 | 79* | 4
Cn1c2ccccc2c2cc(/C=N/NC(=O)c3ccc(N)cc3)ccc21 | 6 | . | 3 | 1 | 1 | .
COC(=O)[C@@H]1[C@@H](C#N)C2(c3ccccc3-c3ccccc32)N(c2ccc(Cl)cc2)N1C#N | 1 | 82* | 7 | 4 | 92* | 55*
COc1ccc(C(=O)Sc2ccc(Cl)cc2)cc1OC | 15 | 50 | 25 | 14 | 87* | 58*
O=C(c1cn(-c2ccccc2)nc1-c1ccncc1)n1nnc2ccccc21 | -6 | . | 5 | -5 | 99* | 25
O=C(O)c1cc(NC(=O)c2cccc(F)c2)cc(NC(=O)c2cccc(F)c2)c1 | -8 | . | 4 | -4 | 1 | .
Cc1ccc(C(=O)/C=C/c2ccc(-c3ccc(C)cc3)o2)cc1 | -2 | 62 | -39 | 18 | 94* | -1
COCCN1CSC(=S)N(Cc2ccco2)C1 | -7 | -191 | -2 | 4 | 91* | 53*
CCOc1cc(/C=C2\CN(CC)C/C(=C\c3ccc(O)c(OCC)c3)C2=O)ccc1O | 44 | . | -35 | -5 | 78* | 86*
C=CCOCC(O)Cn1c(N2CCCC2)nc2c1c(=O)[nH]c(=O)n2C (centres undefined) | 7 | . | -5 | -1 | 1 | .
COC(=O)C1=C(C)NC(C)=C(C(=O)OC)C1c1cc2cc(C)ccc2[nH]c1=O | -11 | -36 | -44 | -1 | -1 | .
COc1nc(N)nc(NC(=O)c2cccs2)c1N=O | -6 | . | -40 | -1 | 70* | 62*
CCCC(C)NC(=O)Cn1c(=O)c2c(ncn2CCC(C)C)n(Cc2ccccc2)c1=O (centres undefined) | -8 | . | 1 | 1 | -2 | .
COc1cccc(/C=N/NC(=O)C(=O)N/N=C/c2cccc(OC)c2OC)c1OC | -12 | -14 | -8 | 1 | 1 | .
SMILES | Jurkat NFkB inh | CHOP inhibitor | 697 NFkB inh | XBP1 UPR activ | CHOP UPR activ | CHOP UPR conf
O=C(CCC(=O)Nc1ccc(Cl)cc1Cl)N/N=C/c1ccc([N+](=O)[O-])o1 | 13 | -40 | 4 | 8 | 193* | 107*
COc1ccc2[nH]cc(C(=O)CCl)c2c1 | 21 | 6 | -138 | -7 | 102* | 39*
O=C(c1ccc2c(=O)n3c(nc2c1)CCC3)N1CCCSC1=Nc1ccccc1 | 11 | . | -2 | -1 | 1 | .
CCCSc1nc2c(cnn2-c2ccc(C)cc2)c(=O)[nH]1 | 4 | 62 | 2 | 1 | -1 | .
COc1ccc2[nH]c3c(c2c1)CCN1C(=O)C(CC(=O)NCCCN(C)C)C[C@H](C(=O)N2CCCCC2)[C@@]31C (some centres undefined) | . | . | 16 | -2 | 1 | .
COc1cccc(C(=O)Oc2ccc3ccc(=O)oc3c2)c1 | -32 | . | -2 | 6 | 3 | .
COc1ccc2c(c1)c(/C=N/Nc1nc3ccccc3[nH]1)c(C)n2C | 15 | -54 | -10 | 6 | 287* | 3
Cc1ccc(OCc2nc(C#N)c(N3CCCCC3)o2)cc1 | -8 | 19 | -26 | -1 | 1 | .
COc1ccc(CCNC(=O)COC(=O)Cn2cnc3c2c(=O)n(C)c(=O)n3C)cc1 | -8 | . | 17 | -1 | -1 | .
Cc1cc(N/N=C/c2ccccc2[N+](=O)[O-])nc(-n2nc(C)cc2C)n1 | 6 | 61 | -19 | 12 | 121* | 94*
C=CCNc1nc(Cl)nc(Nc2ccc(OC)cc2)n1 | -17 | 28 | -26 | 5 | 0 | .
CN(C)S(=O)(=O)N1CCC(Oc2ccc(C(=O)N3CCCCCCC3)cc2)CC1 | -37 | . | -65 | -2 | 3 | .
C[n+]1c2n(c3ccccc31)N=C(c1ccc(Cl)cc1)CS2 | 9 | 3 | -16 | -1 | -3 | .
S=C(Nc1ccccc1)c1ccccn1 | -73 | -86 | -85 | 29 | 117* | 149*
COC(=O)C(=Cc1ccc(OCc2ccc([N+](=O)[O-])cc2)c(OC)c1)C(=O)OC | -93 | -25 | 29 | 4 | 334* | 106*
CN(C)C(CNC(=O)c1cc(-c2ccco2)nc2ccccc12)c1ccccc1 (centres undefined) | -6 | . | 5 | -2 | 1 | .
CCCCn1c(/C=N/Nc2nc3ccccc3[nH]2)nc2ccccc21 | -41 | -39 | -59 | 28 | 113* | 294*
Oc1c(C(Nc2ccccn2)c2ccccn2)ccc2cccnc12 (centres undefined) | 24 | 66 | -16 | 15 | 59* | 71*
Cc1oc2c(C)c3oc(=O)c(CCC(=O)O)c(C)c3cc2c1-c1ccccc1 | -23 | . | -8 | -3 | 0 | .
CCOC(=O)N1CCN(C(=O)c2ccc3c(c2)N(C)C(=O)/C(=C\c2ccc(OCC)c(OC)c2)S3)CC1 | 12 | . | -64 | -3 | -2 | .
CCOC(=O)N1CCN(S(=O)(=O)N2CCCC(C(=O)NCc3ccc(OC)cc3)C2)CC1 (centres undefined) | -1 | . | 8 | -1 | 1 | .
CCOC(=O)C(=Cc1ccc(OCc2ccc([N+](=O)[O-])cc2)c(OC)c1)C(=O)OCC | -80 | 66 | 26 | 5 | 219* | 247*
